Results taken from ChEMBL document CHEMBL4376901, “Azo-PROTAC: Novel Light-Controlled Small-Molecule Tool for Protein Knockdown” (J Med Chem, 2020).
Active and inactive are the calls of the source. No cut-off for these calls is given here.

Key:
[1] = Drug metabolism assessed as photoisomerization to cis-isomer after exposure to UV-C light and measured after 1 hr by UV-visible absorption spectra analysis
[2] = Drug metabolism assessed as photoisomerization to cis-isomer after exposure to white light light up to 240 mins by UV-visible absorption spectra analysis
[3] = Half life for spontaneous thermal relaxation under dark condition at 25 degC; format: physicochemical
[4] = Stability in presence of 20 mM of GSH reduced in DMSO/PBS buffer (1:1) solution incubated for 48 hrs; format: physicochemical
K562 [5] = assay: Antiproliferative activity against human K562 cells assessed as inhibition of cell proliferation incubated for 48 hrs by CCK8 assay; format: functional, cell-based; conditions: K562, 48 h
K562 [6] = assay: Cytotoxicity against human K562 cells assessed as inhibition of cell viability incubated for 48 hrs by Cell-titer-Glo luminescent cell viability assay; format: functional, cell-based; conditions: K562, 48 h
A549 = assay: Cytotoxicity against human A549 cells assessed as inhibition of cell viability incubated for 48 hrs by Cell-titer-Glo luminescent cell viability assay; format: functional, cell-based
HCT-116 = assay: Cytotoxicity against human HCT116 cells assessed as inhibition of cell viability incubated for 48 hrs by Cell-titer-Glo luminescent cell viability assay; format: functional, cell-based
MCF7 = assay: Cytotoxicity against human MCF7 cells assessed as inhibition of cell viability incubated for 48 hrs by Cell-titer-Glo luminescent cell viability assay; format: functional, cell-based
[7] = target: T1, Protein cereblon/Tyrosine-protein kinase ABL1/Breakpoint cluster region protein (Homo sapiens) (UniProt P00519+P11274+Q96SW2); assay: Protac activity at CRBN/BCR-ABL in human K562 cells assessed as reduction in BCR-ABL protein levels pre-treated with ABL inhibitor dasatinib followed by compound addition at 250 nM incubated for 24 hrs by Western blot analysis; format: cell-based
[8] = target: T2, Protein cereblon/Tyrosine-protein kinase ABL1 (Homo sapiens) (UniProt P00519+Q96SW2); assay: Protac activity at CRBN/ABL in human K562 cells assessed as reduction in ABL protein levels pre-treated with ABL inhibitor dasatinib followed by compound addition at 250 nM incubated for 24 hrs by Western blot analysis; format: cell-based
[9] = target: T1, Protein cereblon/Tyrosine-protein kinase ABL1/Breakpoint cluster region protein (Homo sapiens); assay: Protac activity at CRBN/BCR-ABL in human K562 cells assessed as reduction in BCR-ABL protein levels pre-treated with lenalidomide followed by compound addition at 250 nM incubated for 24 hrs by Western blot analysis; format: cell-based
[10] = target: T2, Protein cereblon/Tyrosine-protein kinase ABL1 (Homo sapiens); assay: Protac activity at CRBN/ABL in human K562 cells assessed as reduction in ABL protein levels pre-treated with lenalidomide followed by compound addition at 250 nM incubated for 24 hrs by Western blot analysis; format: cell-based
[11] = target: T1, Protein cereblon/Tyrosine-protein kinase ABL1/Breakpoint cluster region protein (Homo sapiens); assay: Protac activity at CRBN/BCR-ABL in human K562 cells assessed as reduction in BCR-ABL protein levels pre-treated with NEDD8-activating enzyme (NAE) inhibitor MLN4924 followed by compound addition at 250 nM incubated for 24 hrs by Western blot analysis; format: cell-based
[12] = target: T2, Protein cereblon/Tyrosine-protein kinase ABL1 (Homo sapiens); assay: Protac activity at CRBN/ABL in human K562 cells assessed as reduction in ABL protein levels pre-treated with NEDD8-activating enzyme (NAE) inhibitor MLN4924 followed by compound addition at 250 nM incubated for 24 hrs by Western blot analysis; format: cell-based
[13] = target: T1, Protein cereblon/Tyrosine-protein kinase ABL1/Breakpoint cluster region protein (Homo sapiens); assay: Protac activity at CRBN/BCR-ABL in human K562 cells assessed as reduction in BCR-ABL protein levels at 250 nM incubated for 4 hrs by Western blot analysis; format: cell-based; conditions: in the assay text read “10 hrs” for “4 hrs”
Outline: (§1)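 Time-course in K562 cells at a fixed 250 nM PROTAC, run separately with the trans and cis forms. Cells were harvested at several time points. BCR-ABL and ABL protein levels were read by Western blot.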

[14] = target: T2, Protein cereblon/Tyrosine-protein kinase ABL1 (Homo sapiens); assay: Protac activity at CRBN/ABL in human K562 cells assessed as reduction in ABL protein levels at 250 nM incubated for 4 hrs by Western blot analysis; format: cell-based; outline: as §1
[15] = target: T1, Protein cereblon/Tyrosine-protein kinase ABL1/Breakpoint cluster region protein (Homo sapiens); assay: Protac activity at CRBN/BCR-ABL in human K562 cells assessed as reduction in BCR-ABL protein levels at 250 nM incubated for 10 hrs by Western blot analysis; format: cell-based; outline: as §1
[16] = target: T2, Protein cereblon/Tyrosine-protein kinase ABL1 (Homo sapiens); assay: Protac activity at CRBN/ABL in human K562 cells assessed as reduction in ABL protein levels at 250 nM incubated for 10 hrs by Western blot analysis; format: cell-based; outline: as §1
[17] = target: T1, Protein cereblon/Tyrosine-protein kinase ABL1/Breakpoint cluster region protein (Homo sapiens); assay: Protac activity at CRBN/BCR-ABL in human K562 cells assessed as reduction in BCR-ABL protein levels at 250 nM incubated for 32 hrs by Western blot analysis; format: cell-based; parameters: scale not given: the % may be the effect or the level left; outline: as §1
[18] = target: T2, Protein cereblon/Tyrosine-protein kinase ABL1 (Homo sapiens); assay: Protac activity at CRBN/ABL in human K562 cells assessed as reduction in ABL protein levels at 250 nM incubated for 32 hrs by Western blot analysis; format: cell-based; parameters: scale not given: the % may be the effect or the level left; outline: as §1
K562 [19] = assay: Effect on ABL gene expression in human K562 cells at 50 to 500 nM incubated for 36 hrs by RT-qPCR analysis; format: ADME, cell-based; conditions: k562, 36 h, 0.5 µM
[20] = target: T1, Protein cereblon/Tyrosine-protein kinase ABL1/Breakpoint cluster region protein (Homo sapiens); assay: Protac activity at CRBN/BCR-ABL in human K562 cells assessed as reduction in BCR-ABL protein levels incubated for 24 hrs followed by exposure to UV-C light every 4 hrs by Western blot analysis; format: cell-based
Outline: (§2)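 K562 cells were treated with the trans form for 24 h, then moved to fresh medium and split into two groups. One group was exposed to UV-C light every 4 h and harvested. The control group was harvested without irradiation at 0, 4, 8, 12, 16 and 24 h. Proteins were read by Western blot.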

[21] = target: T2, Protein cereblon/Tyrosine-protein kinase ABL1 (Homo sapiens); assay: Protac activity at CRBN/ABL in human K562 cells assessed as reduction in ABL protein levels incubated for 24 hrs followed by exposure to UV-C light every 4 hrs by Western blot analysis; format: cell-based; outline: as §2
[22] = target: T1, Protein cereblon/Tyrosine-protein kinase ABL1/Breakpoint cluster region protein (Homo sapiens); assay: Protac activity at CRBN/BCR-ABL in human K562 cells assessed as reduction in BCR-ABL protein levels incubated for 24 hrs followed by exposure to white light up to 24 hrs hrs by Western blot analysis; format: cell-based
Outline: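 Cells were preincubated with the cis form while shielded from light, then moved to fresh medium and exposed to visible light. BCR-ABL was followed over time by Western blot.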

[23] = target: T2, Protein cereblon/Tyrosine-protein kinase ABL1 (Homo sapiens); assay: Protac activity at CRBN/ABL in human K562 cells assessed as reduction in ABL protein levels incubated for 24 hrs followed by exposure to white light up to 24 hrs by Western blot analysis; format: cell-based
[24] = target: T2, Protein cereblon/Tyrosine-protein kinase ABL1 (Homo sapiens); assay: Protac activity at CRBN/ABL in human K562 cells assessed as reduction in ABL protein levels incubated for 24 hrs by Western blot analysis
[25] = target: T1, Protein cereblon/Tyrosine-protein kinase ABL1/Breakpoint cluster region protein (Homo sapiens); assay: Protac activity at CRBN/BCR-ABL in human K562 cells assessed as reduction in BCR-ABL protein levels incubated for 24 hrs by Western blot analysis
[26] = target: T2, Protein cereblon/Tyrosine-protein kinase ABL1 (Homo sapiens); assay: Protac activity at CRBN/ABL in human K562 cells assessed as reduction in ABL protein levels at 100 nM incubated for 24 hrs by Western blot analysis
[27] = target: T1, Protein cereblon/Tyrosine-protein kinase ABL1/Breakpoint cluster region protein (Homo sapiens); assay: Protac activity at CRBN/BCR-ABL in human K562 cells assessed as reduction in BCR-ABL protein levels at 100 nM incubated for 24 hrs by Western blot analysis
[28] = Drug metabolism assessed as photoisomerization to cis-isomer after exposure to UV-C light and measured up to 120 mins by UV-visible absorption spectra analysis
[29] = target: T1, Protein cereblon/Tyrosine-protein kinase ABL1/Breakpoint cluster region protein (Homo sapiens); assay: Protac activity at CRBN/BCR-ABL in human K562 cells assessed as reduction in BCR-ABL protein levels at 50 to 250 nM incubated for 24 hrs by Western blot analysis; format: cell-based
Outline: (§3)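 K562 cells were exposed for 24 h to a concentration gradient of the trans or cis form. BCR-ABL and ABL protein levels were assessed by Western blot in a dose-effect design.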

[30] = target: T2, Protein cereblon/Tyrosine-protein kinase ABL1 (Homo sapiens); assay: Protac activity at CRBN/ABL in human K562 cells assessed as reduction in ABL protein levels at 50 to 250 nM incubated for 24 hrs by Western blot analysis; format: cell-based; outline: as §3
[31] = target: T2, Protein cereblon/Tyrosine-protein kinase ABL1 (Homo sapiens); assay: Protac activity at CRBN/ABL in human K562 cells assessed as reduction in ABL protein levels at 500 nM incubated for 24 hrs by Western blot analysis
[32] = target: T1, Protein cereblon/Tyrosine-protein kinase ABL1/Breakpoint cluster region protein (Homo sapiens); assay: Protac activity at CRBN/BCR-ABL in human K562 cells assessed as reduction in BCR-ABL protein levels at 500 nM incubated for 24 hrs by Western blot analysis

T1 sequence (P00519 whole entry, looked up): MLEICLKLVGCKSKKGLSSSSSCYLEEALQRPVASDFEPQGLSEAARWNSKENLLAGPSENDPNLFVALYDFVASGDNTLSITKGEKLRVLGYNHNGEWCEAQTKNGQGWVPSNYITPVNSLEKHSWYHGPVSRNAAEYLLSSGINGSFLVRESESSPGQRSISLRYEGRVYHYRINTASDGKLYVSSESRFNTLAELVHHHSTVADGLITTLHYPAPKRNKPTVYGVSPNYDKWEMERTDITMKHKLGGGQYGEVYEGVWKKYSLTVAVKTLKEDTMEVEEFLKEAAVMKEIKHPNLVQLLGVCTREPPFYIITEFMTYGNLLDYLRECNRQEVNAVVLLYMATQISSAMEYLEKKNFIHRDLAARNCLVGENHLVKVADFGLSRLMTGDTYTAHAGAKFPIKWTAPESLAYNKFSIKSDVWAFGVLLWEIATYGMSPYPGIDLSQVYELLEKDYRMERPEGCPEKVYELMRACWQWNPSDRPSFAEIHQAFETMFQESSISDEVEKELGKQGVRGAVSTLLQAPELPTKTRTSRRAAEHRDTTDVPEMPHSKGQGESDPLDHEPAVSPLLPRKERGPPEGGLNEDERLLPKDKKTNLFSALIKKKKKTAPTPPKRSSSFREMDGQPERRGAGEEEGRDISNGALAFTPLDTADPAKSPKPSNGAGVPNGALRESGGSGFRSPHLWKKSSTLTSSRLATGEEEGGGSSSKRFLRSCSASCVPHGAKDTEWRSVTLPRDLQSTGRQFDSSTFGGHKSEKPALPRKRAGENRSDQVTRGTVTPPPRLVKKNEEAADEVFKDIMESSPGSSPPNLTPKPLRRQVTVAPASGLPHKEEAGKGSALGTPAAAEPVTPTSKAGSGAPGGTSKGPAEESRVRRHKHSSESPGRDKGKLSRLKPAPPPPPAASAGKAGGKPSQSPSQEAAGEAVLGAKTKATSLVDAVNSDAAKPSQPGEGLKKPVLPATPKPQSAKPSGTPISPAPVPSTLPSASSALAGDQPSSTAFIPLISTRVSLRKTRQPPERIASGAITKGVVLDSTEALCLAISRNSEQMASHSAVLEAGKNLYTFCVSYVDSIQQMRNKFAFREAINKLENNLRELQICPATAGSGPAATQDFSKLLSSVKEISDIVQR
T1 sequence (P11274 whole entry, looked up): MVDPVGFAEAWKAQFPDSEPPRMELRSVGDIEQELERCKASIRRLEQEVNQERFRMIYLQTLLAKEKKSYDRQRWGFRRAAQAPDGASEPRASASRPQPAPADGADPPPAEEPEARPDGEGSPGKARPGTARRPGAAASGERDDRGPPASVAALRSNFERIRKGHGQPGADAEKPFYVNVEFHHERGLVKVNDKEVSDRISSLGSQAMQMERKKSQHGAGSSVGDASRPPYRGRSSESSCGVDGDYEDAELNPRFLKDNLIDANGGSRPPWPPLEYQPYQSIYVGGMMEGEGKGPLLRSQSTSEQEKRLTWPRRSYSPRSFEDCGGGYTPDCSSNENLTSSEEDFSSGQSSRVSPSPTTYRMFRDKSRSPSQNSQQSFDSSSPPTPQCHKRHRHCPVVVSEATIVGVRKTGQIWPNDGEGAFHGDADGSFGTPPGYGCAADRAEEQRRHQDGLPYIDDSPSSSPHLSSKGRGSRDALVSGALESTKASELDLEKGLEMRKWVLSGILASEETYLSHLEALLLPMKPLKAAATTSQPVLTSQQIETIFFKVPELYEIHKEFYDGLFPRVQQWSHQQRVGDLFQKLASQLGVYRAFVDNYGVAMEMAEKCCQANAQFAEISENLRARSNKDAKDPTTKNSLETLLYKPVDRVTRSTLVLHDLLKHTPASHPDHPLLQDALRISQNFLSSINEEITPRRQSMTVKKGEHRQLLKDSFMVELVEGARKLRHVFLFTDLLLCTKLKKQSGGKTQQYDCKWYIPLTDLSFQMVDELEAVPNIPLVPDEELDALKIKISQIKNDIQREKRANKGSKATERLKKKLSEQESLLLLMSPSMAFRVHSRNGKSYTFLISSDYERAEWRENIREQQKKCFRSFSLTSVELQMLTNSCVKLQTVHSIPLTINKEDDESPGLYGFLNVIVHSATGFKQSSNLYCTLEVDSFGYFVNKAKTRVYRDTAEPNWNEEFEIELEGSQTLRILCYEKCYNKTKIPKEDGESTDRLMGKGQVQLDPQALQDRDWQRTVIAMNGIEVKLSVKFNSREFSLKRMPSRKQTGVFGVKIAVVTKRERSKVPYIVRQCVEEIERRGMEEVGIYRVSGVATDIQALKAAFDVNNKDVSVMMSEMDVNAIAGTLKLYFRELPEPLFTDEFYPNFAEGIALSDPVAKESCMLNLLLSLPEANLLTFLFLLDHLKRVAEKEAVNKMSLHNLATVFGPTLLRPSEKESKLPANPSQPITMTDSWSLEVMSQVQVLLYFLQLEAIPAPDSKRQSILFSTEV
T1 sequence (Q96SW2 whole entry, looked up): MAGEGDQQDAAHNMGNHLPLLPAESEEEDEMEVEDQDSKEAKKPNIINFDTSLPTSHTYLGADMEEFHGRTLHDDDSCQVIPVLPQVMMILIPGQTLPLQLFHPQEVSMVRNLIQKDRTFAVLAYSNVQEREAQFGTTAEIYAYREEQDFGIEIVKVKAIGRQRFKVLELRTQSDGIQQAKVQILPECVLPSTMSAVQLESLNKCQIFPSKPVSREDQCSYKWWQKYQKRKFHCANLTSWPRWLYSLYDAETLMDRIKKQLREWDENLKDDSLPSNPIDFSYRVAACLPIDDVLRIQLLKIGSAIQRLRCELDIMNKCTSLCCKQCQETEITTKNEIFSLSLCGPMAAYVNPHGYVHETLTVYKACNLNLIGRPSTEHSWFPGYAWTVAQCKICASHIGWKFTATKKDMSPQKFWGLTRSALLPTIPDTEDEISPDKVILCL
T2 sequence (P00519 whole entry, looked up): as the sequence (P00519 whole entry, looked up) above
T2 sequence (Q96SW2 whole entry, looked up): as the sequence (Q96SW2 whole entry, looked up) above

With `Cc1nc(Nc2ncc(C(=O)Nc3c(C)cccc3Cl)s2)cc(N2CCN(CCCCOc3ccc(/N=N/c4ccc(C(=O)Nc5cccc6c5CN(C5CCC(=O)NC5=O)C6=O)cc4)cc3)CC2)n1` (stereo unspecified) the Drug metabolism [1] was “Metabolite detected”, the Drug metabolism [2] was “Metabolite detected” and the t1/2 [3] was 10.3 h. For the same compound, the Stability [4] was “Stable”, the IC50 (K562 [5]) was 68 nM and the EC50 (K562 [6]) was 28 nM. For the same compound, the Activity (A549) was “inactive”, the Activity (HCT-116) was “inactive” and the Activity (MCF7) was “inactive”. The Activity [7] was “inactive”, the Activity [8] was “inactive” and the Activity [9] was “inactive”. The Activity [10] was “inactive”, the Activity [11] was “inactive” and the Activity [12] was “inactive”. The Activity [13] was “Active”, the Activity [14] was “Active” and the Activity [15] was “Active”. For the same compound, the Activity [16] was “Active”, the Activity [17] was over 90% and the Activity [18] was over 90%. The Activity (K562 [19]) was “Non-Toxic”, the Activity [20] was “inactive” and the Activity [21] was “inactive”. For the same compound, the Activity [22] was “Active”, the Activity [23] was “Active” and the Activity [24] was “Dose-dependent effect”. For the same compound, the Activity [25] was “Dose-dependent effect”, the Activity [26] was “Active” and the Activity [27] was “Active”. The Drug metabolism [28] was “Metabolite detected”.
For `Cc1nc(Nc2ncc(C(=O)Nc3c(C)cccc3Cl)s2)cc(N2CCN(CCOc3ccc(/N=N/c4ccc(C(=O)Nc5cccc6c5CN(C5CCC(=O)NC5=O)C6=O)cc4)cc3)CC2)n1` (stereo unspecified), the Activity [26] was “Active” and the Activity [27] was “Active”.
In the case of `Cc1nc(Nc2ncc(C(=O)Nc3c(C)cccc3Cl)s2)cc(N2CCN(CCCCOc3ccc(/N=N/c4ccc(C(=O)Nc5cccc6c5CN(C5CCC(=O)N(C)C5=O)C6=O)cc4)cc3)CC2)n1` (single isomer, unassigned; (-)), the Activity [29] is reported as “inactive” and the Activity [30] is reported as “inactive”.
With `Cc1nc(Nc2ncc(C(=O)Nc3c(C)cccc3Cl)s2)cc(N2CCN(CCCCOc3ccc(/N=N\c4ccc(C(=O)Nc5cccc6c5CN(C5CCC(=O)NC5=O)C6=O)cc4)cc3)CC2)n1` (stereo unspecified) the Activity [17] was “inactive”, the Activity [18] was “inactive” and the Activity ([22]; TDE = time-dependent effect) was “Tde”. The Activity ([23]; TDE = time-dependent effect) was “Tde”, the Activity [31] was “inactive” and the Activity [32] was “inactive”.
